Active and inactive are the calls of the source. The rule behind the calls is not given here.

One data set concerns the target Phosphodiesterase 4 (Homo sapiens, UniProt P27815+Q08499+Q07343+Q08493). The data set is described as follows: Inhibition of human PDE4. The class given is protein assay. The method, boiled down:
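PDE4 enzyme was isolated from U937 cells, following a previously reported method.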

Another data set relates to PBMC. The data set is described as follows: Inhibition of TNFalpha production in LPS-stimulated human PBMC preincubated before LPS challenge measured after 4 hrs by enzyme immunoassay. The class given is functional, cell-based.
In data set [1] the test system is Rattus norvegicus. Description: Antiinflammatory activity in po dosed BN rat late airway inflammatory model assessed as inhibition of ovalbumin-induced cell infiltration in bronchoalveolar lavage fluid measured 48 hrs after ovalbumin challenge. Particulars: Lung. The class given is functional.
In another data set the test system is Blood. The data set is described as follows: Inhibition of TNFalpha production in LPS-stimulated human whole blood preincubated before LPS challenge measured after 4 hrs by enzyme immunoassay. The class given is functional, tissue-based.
Data set [2] relates to Rattus norvegicus. Description: Antiinflammatory activity in rat assessed as inhibition of LPS-induced TNFalpha production at 0.01 mg/kg, po. The class given is functional, organism-based. Also noted: dose 0.01 mg/kg.
Data set [3] in a line: Metabolic stability in human microsomes assessed as half life. The class given is ADME, Microsome.
The nature of data set [4]: Volume of distribution at steady state in rat at 5 mg/kg, iv. The class given is ADME, organism-based. Particulars: in vivo, read-out: Vdss. Also noted: dose 5 mg/kg, route intravenous. The method, boiled down: (§1)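 Pharmacokinetics were determined in female rats after oral and intravenous administration.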
A short description of data set [5]: Oral bioavailability in rat at 10 mg/kg. The class given is ADME, organism-based. Particulars: in vivo. The method, boiled down:
as §1

The nature of data set [6]: Half life in rat at 10 mg/kg, po. The note with it: in vivo. Further details: dose 10 mg/kg, route oral. The class given is ADME, organism-based. The method, boiled down: as §1
Another data set addresses T1, Cytochrome P450 1A2 (Homo sapiens, UniProt P05177).
T1 sequence (P05177 whole entry): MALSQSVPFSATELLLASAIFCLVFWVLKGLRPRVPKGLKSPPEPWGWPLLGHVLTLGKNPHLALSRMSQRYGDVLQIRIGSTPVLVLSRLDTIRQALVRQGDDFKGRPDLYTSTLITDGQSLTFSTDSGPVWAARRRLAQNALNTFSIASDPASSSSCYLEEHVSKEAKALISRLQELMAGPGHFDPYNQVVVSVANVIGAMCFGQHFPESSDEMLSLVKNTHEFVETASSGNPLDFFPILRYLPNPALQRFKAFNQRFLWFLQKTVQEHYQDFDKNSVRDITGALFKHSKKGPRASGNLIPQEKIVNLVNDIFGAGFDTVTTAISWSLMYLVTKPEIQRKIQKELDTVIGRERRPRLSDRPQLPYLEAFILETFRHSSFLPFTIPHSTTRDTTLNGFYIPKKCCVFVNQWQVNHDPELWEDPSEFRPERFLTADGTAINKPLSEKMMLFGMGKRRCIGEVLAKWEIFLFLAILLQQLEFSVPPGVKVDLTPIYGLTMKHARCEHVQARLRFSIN
Description: Inhibition of CYP1A2. The class given is ADME.

The next data set addresses Cytochrome P450 2C9 (Homo sapiens, UniProt P11712). The data set is described as follows: Inhibition of CYP2C9. The class given is ADME.
A short description of data set [7]: AUC in rat at 10 mg/kg, po. The class given is ADME, organism-based. Further details: dose 10 mg/kg, route oral. The note with it: plasma. The method, boiled down: as §1
A further data set concerns the target Cytochrome P450 2C19 (Homo sapiens, UniProt P33261). The data set is described as follows: Inhibition of CYP2C19. The class given is ADME.
The nature of data set [8]: Cmax in rat at 5 mg/kg, iv. The class given is ADME, organism-based. Also noted: dose 5 mg/kg, route intravenous. The note with it: in vivo. The method, boiled down: as §1
Data set [9] can be described thus: Cmax in rat at 10 mg/kg, po. The class given is ADME, organism-based. Also noted: dose 10 mg/kg, route oral. Particulars: in vivo. The method, boiled down: as §1
The subject of data set [10] is Rattus norvegicus. The data set is described as follows: Antiinflammatory activity in po dosed rat assessed as inhibition of LPS-induced TNFalpha production. The class given is functional. The method, boiled down:
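Rat in vivo model: rats were dosed orally and TNF-α production was induced with LPS. Inhibition of TNF-α production was measured and an ED50 was determined.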

Data set [11] is described as follows: AUC in rat at 5 mg/kg, iv. The class given is ADME, organism-based. Further details: dose 5 mg/kg, route intravenous. Particulars: plasma. The method in brief:
as §1

Data set [12] deals with Rattus norvegicus. The data set is described as follows: Antiinflammatory activity in po dosed rat assessed as inhibition of LPS-induced neutrophilia in bronchoalveolar lavage fluid. Particulars: Lung. The class given is functional. The method, boiled down:
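Rat in vivo model: rats were dosed orally and neutrophilia was induced with LPS. Neutrophils were counted in bronchoalveolar lavage fluid and an ED50 for inhibition was determined.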

The target in another data set is Cytochrome P450 3A4 (Homo sapiens, UniProt P08684). Description: Inhibition of CYP3A4. The class given is ADME.
For the next data set, the target named is Cytochrome P450 2D6 (Homo sapiens, UniProt P10635). The data set is described as follows: Inhibition of CYP2D6. The class given is ADME.
A short description of data set [13]: Clearance in rat at 5 mg/kg, iv. Further details: dose 5 mg/kg, route intravenous. The class given is ADME, organism-based. The note with it: in vivo. The method in brief: as §1
The nature of data set [14]: Half life in rat at 5 mg/kg, iv. Also noted: dose 5 mg/kg, route intravenous. The class given is ADME, organism-based. The note with it: in vivo. The method, boiled down: as §1
The nature of data set [15]: Protein binding in human plasma. The class given is ADME, cell-free. The note with it: read-out: PPB (converted).
Data set [16] in a line: Ratio of IC50 for TNFalpha production in LPS-stimulated human whole blood to IC50 for TNFalpha production in LPS-stimulated human PBMC. The class given is functional.

Cytochrome P450 2D6, sequence (P10635 whole entry): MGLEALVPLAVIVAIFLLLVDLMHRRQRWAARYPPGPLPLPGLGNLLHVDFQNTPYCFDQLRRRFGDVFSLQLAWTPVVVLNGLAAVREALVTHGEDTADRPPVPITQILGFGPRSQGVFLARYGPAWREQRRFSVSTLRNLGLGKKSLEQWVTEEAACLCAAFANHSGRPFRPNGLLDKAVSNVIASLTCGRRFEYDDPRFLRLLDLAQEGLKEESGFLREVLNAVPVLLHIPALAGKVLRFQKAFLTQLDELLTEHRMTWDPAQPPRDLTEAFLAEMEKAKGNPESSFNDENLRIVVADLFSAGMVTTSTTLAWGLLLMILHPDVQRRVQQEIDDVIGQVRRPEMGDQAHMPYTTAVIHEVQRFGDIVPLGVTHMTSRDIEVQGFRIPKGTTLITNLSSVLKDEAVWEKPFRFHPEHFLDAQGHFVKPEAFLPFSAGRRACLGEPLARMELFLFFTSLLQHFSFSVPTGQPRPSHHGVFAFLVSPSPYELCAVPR
Cytochrome P450 2C9, sequence (P11712 whole entry): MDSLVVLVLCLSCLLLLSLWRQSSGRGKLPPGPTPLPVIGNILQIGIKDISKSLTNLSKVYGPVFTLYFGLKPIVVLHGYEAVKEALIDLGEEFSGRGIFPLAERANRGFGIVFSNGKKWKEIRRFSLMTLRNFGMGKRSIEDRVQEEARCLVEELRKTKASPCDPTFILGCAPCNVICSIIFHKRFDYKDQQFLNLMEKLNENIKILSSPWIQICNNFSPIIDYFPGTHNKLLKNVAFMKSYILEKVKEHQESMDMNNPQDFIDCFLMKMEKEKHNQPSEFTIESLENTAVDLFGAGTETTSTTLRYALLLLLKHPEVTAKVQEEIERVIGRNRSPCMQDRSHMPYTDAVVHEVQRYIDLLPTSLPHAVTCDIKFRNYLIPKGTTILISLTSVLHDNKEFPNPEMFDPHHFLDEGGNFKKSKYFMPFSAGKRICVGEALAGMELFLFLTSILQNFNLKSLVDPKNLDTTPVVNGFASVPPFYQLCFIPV
Cytochrome P450 2C19, sequence (P33261 whole entry): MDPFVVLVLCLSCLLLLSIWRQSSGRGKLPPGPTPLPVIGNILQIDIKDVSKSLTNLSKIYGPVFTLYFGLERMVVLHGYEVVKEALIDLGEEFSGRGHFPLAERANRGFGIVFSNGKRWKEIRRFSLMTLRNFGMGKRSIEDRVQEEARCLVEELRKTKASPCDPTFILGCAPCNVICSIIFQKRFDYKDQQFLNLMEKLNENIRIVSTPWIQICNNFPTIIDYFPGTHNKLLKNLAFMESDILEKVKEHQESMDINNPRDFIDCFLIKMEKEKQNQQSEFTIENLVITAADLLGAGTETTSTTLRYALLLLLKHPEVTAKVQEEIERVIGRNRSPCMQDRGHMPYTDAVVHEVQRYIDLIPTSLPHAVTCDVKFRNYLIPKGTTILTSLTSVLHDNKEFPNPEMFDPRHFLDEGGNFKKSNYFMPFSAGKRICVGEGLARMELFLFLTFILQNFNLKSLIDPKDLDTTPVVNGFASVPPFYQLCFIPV
Cytochrome P450 3A4, sequence (P08684 whole entry): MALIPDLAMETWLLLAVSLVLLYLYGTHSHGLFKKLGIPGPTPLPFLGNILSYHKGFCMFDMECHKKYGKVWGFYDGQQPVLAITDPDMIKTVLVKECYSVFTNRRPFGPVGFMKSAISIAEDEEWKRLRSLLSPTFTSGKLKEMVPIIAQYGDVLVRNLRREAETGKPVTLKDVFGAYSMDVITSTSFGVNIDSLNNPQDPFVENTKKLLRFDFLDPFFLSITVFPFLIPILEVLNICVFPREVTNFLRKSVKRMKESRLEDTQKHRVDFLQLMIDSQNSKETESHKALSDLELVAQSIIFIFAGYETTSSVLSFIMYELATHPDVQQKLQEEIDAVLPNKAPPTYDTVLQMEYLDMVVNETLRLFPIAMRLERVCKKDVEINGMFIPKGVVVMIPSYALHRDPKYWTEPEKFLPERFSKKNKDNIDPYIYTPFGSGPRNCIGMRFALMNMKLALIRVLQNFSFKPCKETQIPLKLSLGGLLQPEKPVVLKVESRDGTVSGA

For the molecule `CCOc1cc(C(CS(C)(=O)=O)N2C(=O)c3cccc(OC)c3C2=O)ccc1OC` (racemic), the results for the 50% inhibitory concentration (IC50) at Phosphodiesterase 4 and with PBMC were 690 nM and 340 nM, respectively.

For the molecule `CCOc1cc(C(CS(C)(=O)=O)N2C(=O)c3cccc(O)c3C2=O)ccc1OC` (racemic), the IC50 is 820 nM on Phosphodiesterase 4 and 1470 nM in the data set with PBMC.

In the data set on PBMC, `O=C(Nc1c(Cl)cncc1Cl)c1ccc(OC(F)F)c(OCC2CC2)c1` [ROFLUMILAST] registered an IC50 of 0.02 nM. For the same molecule, the ED50 in the data set with Rattus norvegicus [1] turned out to be 0.9 mg/kg.

In the data set on PBMC, `CCOc1cc([C@H](CS(C)(=O)=O)N2C(=O)c3cccc(NC(C)=O)c3C2=O)ccc1OC` came in with a 50% inhibitory concentration (IC50) of 370 nM. That is a sub-micromolar value.

With `COc1ccc(C(CC#N)N2C(=O)c3ccccc3C2=O)cc1OC1CCCC1` (stereo unspecified), the IC50 on Phosphodiesterase 4 was 340 nM.

As to `CCOc1cc([C@@H](CC(N)=O)N2C(=O)c3cccc(NC(C)=O)c3C2=O)ccc1OC`, the IC50 against Phosphodiesterase 4 was 710 nM; with PBMC, 3000 nM.

Regarding `COc1ccc(C(CC(=O)O)N2C(=O)c3ccccc3C2=O)cc1OC1CCCC1` (stereo unspecified), the values for the IC50 on Phosphodiesterase 4 and with PBMC were 340 nM and 36000 nM, respectively.

As for `CCOc1cc(C(CC#N)N2C(=O)c3cccc(NC(C)=O)c3C2=O)ccc1OC` (racemic), the IC50 turned out to be 130 nM on Phosphodiesterase 4, 440 nM in the data set with PBMC and 1600 nM in the data set with Blood.

Turning to `CCOc1cc(C(CS(C)(=O)=O)N2C(=O)c3ccccc3C2=O)ccc1OC` (stereo unspecified), the IC50 is 220 nM at Phosphodiesterase 4, 1300 nM in the data set on PBMC and 2500 nM in the data set with Blood.

With `CCOc1cc([C@@H](CS(C)(=O)=O)N2C(=O)c3cccc(NC(C)=O)c3C2=O)ccc1OC`, in the data set on Rattus norvegicus [2], the outcome was Active. Besides, the half-life was > 1 h in data set [3], 5 h in data set [6] and 3 h in data set [14]. The Vd in data set [4] turned out to be 2 L/kg. Moreover, the half-inhibitory concentration (IC50) in the data set with PBMC is 77 nM; at Cytochrome P450 1A2 it was > 10000 nM; on Cytochrome P450 2C9, > 10000 nM; at Cytochrome P450 2C19 it was > 10000 nM; with Blood it was 110 nM; against Cytochrome P450 3A4, > 10000 nM. Also, at Cytochrome P450 2D6, the 50% inhibitory concentration (IC50) was > 10000 nM. In data set [5], this molecule displayed a bioavailability of 64%. Further, the AUC amounted to 14000 ng·h/mL in data set [7] and 11000 ng·h/mL in data set [11]. The highest concentration (Cmax) in data set [8] amounted to 6600 ng/mL; in data set [9], 1100 ng/mL. In addition, the 50% effective dose (ED50) in the data set on Rattus norvegicus [10] stood at 0.03 mg/kg; in the data set on Rattus norvegicus [12], 0.3 mg/kg. The clearance in [13] was 8.33 mL/min/kg. Moreover, the fraction unbound in data set [15] is 0.1.

Take `CCOc1cc(C(CC#N)N2C(=O)c3ccccc3C2=O)ccc1OC` (stereo unspecified): the half-maximal inhibitory concentration (IC50) on Phosphodiesterase 4 is 40 nM; in the data set with PBMC, 240 nM; in the data set on Blood it was 490 nM.

For `CCOc1cc(C(CS(C)(=O)=O)N2C(=O)c3cccc(NC(C)=O)c3C2=O)ccc1OC` (racemic), the concentration for half-maximal inhibition (IC50) in the data set with PBMC came out at 190 nM; with Blood it was 440 nM.

Take `COc1ccc(C(CS(C)(=O)=O)N2C(=O)c3ccccc3C2=O)cc1OC1CCCC1` (stereo unspecified): the half-inhibitory concentration (IC50) on Phosphodiesterase 4 came to 260 nM; in the data set with PBMC, 1500 nM.

In the case of `CCOc1cc(C(CS(C)(=O)=O)N2C(=O)c3cccc(N(C)C)c3C2=O)ccc1OC` (racemic), the 50% inhibitory concentration (IC50) against Phosphodiesterase 4 worked out at 120 nM; in the data set on PBMC it was 220 nM; in the data set on Blood, 1400 nM. Further, the “Ratio IC50” value in data set [16] is 6.

For `CCOc1cc(C(CC(=O)O)N2C(=O)c3ccccc3C2=O)ccc1OC` (stereo unspecified), the half-inhibitory concentration (IC50) stood at 1300 nM on Phosphodiesterase 4 and 35000 nM in the data set on PBMC.

Take `CCOc1cc(C(CS(C)(=O)=O)N2C(=O)c3cccc(N)c3C2=O)ccc1OC` (racemic): the half-inhibitory concentration (IC50) is 120 nM at Phosphodiesterase 4, 370 nM with PBMC and 2200 nM in the data set with Blood. Besides, in data set [16], the “Ratio IC50” value turned out to be 6.

For the molecule `CCOc1cc(C(CC(=O)OC)N2C(=O)c3ccccc3C2=O)ccc1OC` (stereo unspecified), the half-inhibitory concentration (IC50) against Phosphodiesterase 4 came to 220 nM; with Blood, 4000 nM.

As for `CCOc1cc(C(CS(C)(=O)=O)N2C(=O)c3cccc(C)c3C2=O)ccc1OC` (racemic), the IC50 at Phosphodiesterase 4 was 68 nM; in the data set with PBMC, 270 nM; with Blood, 2400 nM. The Ratio IC50 in data set [16] was 9.

As to `COC(=O)CC(c1ccc(OC)c(OC2CCCC2)c1)N1C(=O)c2ccccc2C1=O` (stereo unspecified), the half-maximal inhibitory concentration (IC50) worked out at 1600 nM on Phosphodiesterase 4 and 1700 nM in the data set on PBMC.

For `CCOc1cc(C(CC(N)=O)N2C(=O)c3ccccc3C2=O)ccc1OC` (stereo unspecified), the concentration for half-maximal inhibition (IC50) on Phosphodiesterase 4 is 1900 nM; with Blood, 10500 nM.

The values are drawn from ChEMBL document CHEMBL1152807 (J Med Chem, 2009).
